Reference: ChEMBL document CHEMBL1157671, “Synthesis and biological evaluation of trifluralin analogues as antileishmanial agents” (Bioorg Med Chem, 2010)

Columns and labels:
[1] = Cytotoxicity against human RBC assessed as hemolysis at 100 uM after 1 hr by microplate reader method; assay type: cell-based, Erythrocyte; conditions: red blood cells (RBC), read-out: Activity
In short: (§1)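 Washed RBCs from EDTA blood of healthy donors mixed 1:1 with compound in PBS (100 to 6.25 μM), 1 h at 37 °C, then centrifuged. Supernatant absorbance at 550 nm, reference 620 nm; % hemolysis = (A − A0)/(Amax − A0) × 100, PBS background, water as 100%. Triplicates.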

[2] = Cytotoxicity against human THP1 cells after 48 hrs by propidium iodide and SYBR14 satining-base flow cytometry; assay type: cell-based; conditions: THP-1 cells
In short: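 THP-1 cells at 1×10^6 cells/mL treated with compound (50 to 1.56 μM); stained with 12 μM PI and 100 nM SYBR-14 and live/dead ratio read by flow cytometry (488 nm laser; 545 and 645 nm emission). Incubation time given as 72 h in methods, 48 h in figure legend. Triplicates; CC50 derived from dose–response.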

[3] = tested on: Leishmania infantum; test: Antileishmanial activity against Leishmania infantum A1 amastigotes infected in human THP1 cells assessed as reduction in intracellular parasite load after 48 hrs by Giemsa staining; assay type: functional, organism-based; conditions: A1, THP-1, 48 h
In short: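 THP-1 differentiated with 1 μM retinoic acid for 72 h, then infected overnight with L. infantum promastigotes at 8:1 parasite/cell, 37 °C/5% CO2. Free parasites removed over Histopaque 1077; cells at 4 × 10^5/mL exposed to compound 48 h at 37 °C/5% CO2. Infected cells counted microscopically after Giemsa staining; IC50 ± σ by sigmoidal regression, three independent experiments.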

[4] = Ratio of miltefosine HC50 to compound HC50 for human RBC; assay type: cell-based, Erythrocyte; conditions: red blood cells (RBC), read-out: Ratio IC50
[5] = Aqueous solubility in water by UV spectrophotometry; conditions: buffer
[6] = Cytotoxicity against human RBC assessed as hemolysis after 1 hr by microplate reader method; assay type: cell-based, Erythrocyte; conditions: red blood cells (RBC); in short: as §1
[7] = tested on: Leishmania infantum; test: Ratio of miltefosine IC50 to compound IC50 for Leishmania infantum A1 amastigotes infected in human THP1 cells; assay type: functional, THP-1
[8] = tested on: Leishmania infantum; test: Antileishmanial activity against Leishmania infantum MHOM/TN/80/IPT1/LEM 235 promastigotes after 72 hrs by propidium iodide and SYBR14 satining-base flow cytometry; assay type: functional, organism-based; conditions: MHOM/TN/80/IPT1/LEM 235, 72 h
In short: (§2)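 Promastigotes grown in RPMI 1640 with 10% FCS, L-glutamine and antibiotics at 26 °C; seeded at 1×10^6 cells/mL with compound (DMSO/ethanol 50:50 stock, 2-fold dilutions 100 to 0.8 μM in medium) at 26 °C for 72 h. Stained with 12 μM PI and 100 nM SYBR-14 in HEPES-buffered saline with 10% BSA; live/dead read by flow cytometry. IC50 ± σ by sigmoidal regression, three independent experiments.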

[9] = tested on: Leishmania donovani; test: Antileishmanial activity against Leishmania donovani MHOM/IN/80/DD8/LEM 703 promastigotes after 72 hrs by propidium iodide and SYBR14 satining-base flow cytometry; assay type: functional, organism-based; conditions: MHOM/IN/80/DD8/LEM 703, 72 h; in short: as §2

SMILES | IC50 [3] [µM] | solubility [5] [ppm] | IC50 [8] [µM] | IC50 [9] [µM] | hemolysis at 1 h, 100 µM [1] [%] | CC50 at 48 h [2] [µM] | selectivity ratio [4] | HC50 at 1 h [6] [µM] | Ratio IC50 [7]
CCCCCCN(CCO)c1c([N+](=O)[O-])cc(C(F)(F)F)cc1[N+](=O)[O-] | > 50 | 5.7 |  |  | 0.7 | 10 | 2 | > 100 | 
CCCCCN(CCO)c1c([N+](=O)[O-])cc(C(F)(F)F)cc1[N+](=O)[O-] | > 50 | 6 |  |  | 0.8 | > 50 | 2 | > 100 | 
O=[N+]([O-])c1cc(C(F)(F)F)cc([N+](=O)[O-])c1N1CCCCC1 | > 50 | 0.8 |  |  | 1.2 | > 50 | 2 | > 100 | 
O=[N+]([O-])c1cc(C(F)(F)F)cc([N+](=O)[O-])c1NC1CCCCC1 | 9.1 | 0.1 |  |  | 1.1 | > 50 | 2 | > 100 | 
CCCN(CCC)c1c([N+](=O)[O-])cc(C(F)(F)F)cc1[N+](=O)[O-] [TRIFLURALIN] | > 50 | 0.5 | > 100 | > 100 | 1.3 | > 50 | 2 | > 100 | 
CCCN(CCO)c1c([N+](=O)[O-])cc(C(F)(F)F)cc1[N+](=O)[O-] | > 50 | 72.3 | > 100 | > 100 | 0.2 | > 50 | 2 | > 100 | 
CCN(CCO)c1c([N+](=O)[O-])cc(C(F)(F)F)cc1[N+](=O)[O-] | > 50 | 157.4 | > 100 | > 100 | 0.4 | > 50 | 2 | > 100 | 

These reach a lower IC50 [3]. Values come first.

IC50 [3] [µM] | solubility [5] [ppm] | IC50 [8] [µM] | IC50 [9] [µM] | SMILES | hemolysis at 1 h, 100 µM [1] [%] | CC50 at 48 h [2] [µM] | selectivity ratio [4] | HC50 at 1 h [6] [µM] | Ratio IC50 [7]
1.1 | 20 |  |  | O=[N+]([O-])c1cc(C(F)(F)F)cc([N+](=O)[O-])c1Nc1ccccc1O | 1.2 | > 50 | 2 | > 100 | 2.5
1.2 | 22.6 | > 100 | > 100 | CCCCN(CCO)c1c([N+](=O)[O-])cc(C(F)(F)F)cc1[N+](=O)[O-] | 0.5 | > 50 | 2 | > 100 | 2.5
2.7 |  |  |  | CCCCCCCCCCCCCCCCOP(=O)([O-])OCC[N+](C)(C)C [MILTEFOSINE] |  | 28.6 |  | 38.3 | 
2.2 | 9.5 |  |  | O=[N+]([O-])c1cc(C(F)(F)F)cc([N+](=O)[O-])c1Nc1cccc(O)c1 | 1.4 | 35 | 2 | > 100 | 
7.3 | 4.6 | > 100 | > 100 | CN(C)c1c([N+](=O)[O-])cc(C(F)(F)F)cc1[N+](=O)[O-] | 0 | > 50 | 2 | > 100 | 
1.8 | 11.4 | 2.2 | 0.6 | O=[N+]([O-])c1cc(C(F)(F)F)cc([N+](=O)[O-])c1Nc1ccc(O)cc1 | 1.4 | 40 | 2 | > 100 | 
0.5 | 18.6 | > 100 | > 100 | O=[N+]([O-])c1cc(C(F)(F)F)cc([N+](=O)[O-])c1N1CCOCC1 | 0.3 | > 50 | 2 | > 100 | 5
